# Calls of active or inactive are those of the source. The rule behind the calls is not given here.
# Tests used:
# Assay type in all cases: functional, cell-based
# MEL-JUSO [1] = experiment: Cytotoxicity against human MEL-JUSO cells incubated for 2 hrs by cell titre blue viability assay
# K562 [2] = experiment: Induction of DNA damage in human K562 cells assessed as increase in gammaH2AX at 10 uM for 2 hrs by Western blotting analysis
# In short: (§1)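 K562 cells treated 2 h with drug (10 μM; also 1 and 5 μM), washed and lysed directly in SDS sample buffer. Lysates separated by SDS-PAGE and blotted to PVDF. Probed for γH2AX (1:1000) with β-actin loading control and IRDye 800CW anti-mouse secondary; infrared imaging. γH2AX normalized to actin. Etoposide was the positive control. At 10 μM: mean ± SD of three independent experiments.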
# MEL-JUSO [3] = experiment: Effect of chromatin damage activity in human MEL-JUSO cells stably expressing PAGFPH2A assessed as histone eviction measured upto 60 mins measured by confocal microscopic analysis
# K562 [4] = experiment: Cytotoxicity against human K562 cells incubated for 2 hrs by cell titre blue viability assay; conditions: K562, 2 h
# In short: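 Viability read by CellTiter-Blue, normalized to untreated control and background-corrected. Media: K562 RPMI-1640, MelJuSo IMDM, U2OS DMEM, each with 8% FCS; 5% CO2, 37 °C.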
# K562 [5] = experiment: Induction of DNA damage in human K562 cells assessed as increase in gammaH2AX at 1 to 5 uM for 2 hrs by Western blotting analysis; conditions: dose 1-5 µM; in short: as §1
# K562 [6] = experiment: Induction of DNA damage in human K562 cells assessed as DNA double strand break measured by constant gel field electrophoresis
# In short: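 Double-strand breaks resolved by constant-field gel electrophoresis and quantified as broken DNA relative to total DNA. Etoposide was the positive control. Mean ± SD of three independent experiments.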
# U2OS = experiment: Cytotoxicity against human U2OS cells incubated for 2 hrs by cell titre blue viability assay
Structure (SMILES),IC50 (MEL-JUSO [1]),Activity (K562 [2]),Activity (MEL-JUSO [3]),IC50 (K562 [4]),Activity (K562 [5]),Activity (K562 [6]),IC50 (U2OS)
CC[C@]1(O)Cc2c(O)c3c(c(O)c2[C@@H](O[C@H]2C[C@H](N(C)C)[C@H](O)[C@H](C)O2)C1)C(=O)c1c(OC)cccc1C3=O,1.81 µM,inactive,Active,1.18 µM,inactive,inactive,1.36 µM
COc1cccc2c1C(=O)c1c(O)c3c(c(O)c1C2=O)C[C@@](O)(CCO)C[C@@H]3O[C@H]1C[C@H](N(C)C)[C@H](O)[C@H](C)O1,2.87 µM,inactive,Active,1.62 µM,inactive,inactive,4.21 µM
CC(=O)[C@]1(O)Cc2c(O)c3c(c(O)c2[C@@H](O[C@H]2C[C@H](N)[C@H](O)[C@H](C)O2)C1)C(=O)c1ccccc1C3=O [IDARUBICIN],0.089 µM,,,,,,0.024 µM
COc1cccc2c1C(=O)c1c(O)c3c(c(O)c1C2=O)C[C@@](O)(C(=O)CO)C[C@@H]3O[C@H]1C[C@H](N2CCCCC2)[C@H](O)[C@H](C)O1,0.078 µM,inactive,Active,0.195 µM,inactive,inactive,0.105 µM
"COc1cccc2c1C(=O)c1c(O)c3c(c(O)c1C2=O)C[C@@](O)(C(=O)CO)C[C@@H]3O[C@H]1C[C@H](N(C)C)[C@H](O[C@H]2C[C@H](O)[C@H](O[C@H]3CCC(=O)[C@H](C)O3)[C@H](C)O2)[C@H](C)O1 (single isomer, unassigned)",,inactive,Active,0.019 µM,inactive,inactive,0.011 µM
COc1cccc2c1C(=O)c1c(O)c3c(c(O)c1C2=O)C[C@@](O)(C(=O)CO)C[C@@H]3O[C@H]1CC[C@H](O)[C@H](C)O1,2.43 µM,Active,Active,1.62 µM,Active,Active,10 µM
CC(=O)[C@]1(O)Cc2c(O)c3c(c(O)c2[C@@H](O[C@H]2C[C@H](N)[C@H](O[C@H]4C[C@H](O)[C@H](O[C@H]5CCC(=O)[C@H](C)O5)[C@H](C)O4)[C@H](C)O2)C1)C(=O)c1ccccc1C3=O,0.68 µM,Active,,0.23 µM,Active,Active,0.376 µM
COc1cccc2c1C(=O)c1c(O)c3c(c(O)c1C2=O)C[C@@](O)(CCO)C[C@@H]3O[C@H]1C[C@H](N)[C@H](O)[C@H](C)O1 [13-DEOXYDOXORUBICIN],1.15 µM,Active,,1.79 µM,Active,Active,0.891 µM
CC[C@@]1(O)C[C@H](O[C@H]2C[C@H](N)[C@H](O)[C@H](C)O2)c2c(O)c3c(c(O)c2[C@H]1C(=O)OC)C(=O)c1cccc(O)c1C3=O,4.29 µM,Active,,5.32 µM,Active,Active,10 µM
CC[C@@]1(O)C[C@H](O[C@H]2C[C@H](N(C)C)[C@H](O)[C@H](C)O2)c2c(O)c3c(c(O)c2[C@H]1C(=O)OC)C(=O)c1cccc(O)c1C3=O,0.835 µM,inactive,,1.1 µM,inactive,inactive,1.13 µM
COc1cccc2c1C(=O)c1c(O)c3c(c(O)c1C2=O)C[C@@](O)(C(=O)CO)C[C@@H]3O[C@H]1C[C@H](N2CCC2)[C@H](O)[C@H](C)O1,0.297 µM,inactive,Active,0.379 µM,inactive,inactive,0.159 µM
COc1cccc2c1C(=O)c1c(O)c3c(c(O)c1C2=O)C[C@@](O)(C(=O)CO)C[C@@H]3O[C@H]1C[C@H](O)[C@H](O)[C@H](C)O1 [HYDROXYRUBICIN],1.9 µM,Active,Active,0.856 µM,Active,Active,6.79 µM
COc1cccc2c1C(=O)c1c(O)c3c(c(O)c1C2=O)C[C@@](O)(C(=O)CO)C[C@@H]3O[C@H]1C[C@H](N=[N+]=[N-])[C@H](O)[C@H](C)O1,1.22 µM,Active,Active,0.084 µM,Active,Active,10 µM
COc1cccc2c1C(=O)c1c(O)c3c(c(O)c1C2=O)C[C@@](O)(C(=O)CO)C[C@@H]3O[C@H]1C[C@H](N2CCOCC2)[C@H](O)[C@H](C)O1,0.051 µM,inactive,Active,0.064 µM,inactive,inactive,0.077 µM
COc1cccc2c1C(=O)c1c(O)c3c(c(O)c1C2=O)C[C@@](O)(C(=O)CO)C[C@@H]3O[C@H]1C[C@H](N2CCCC2)[C@H](O)[C@H](C)O1,0.073 µM,inactive,Active,0.172 µM,inactive,inactive,0.122 µM
CC[C@]1(O)Cc2c(O)c3c(c(O)c2[C@@H](O[C@H]2C[C@H](N)[C@H](O)[C@H](C)O2)C1)C(=O)c1c(OC)cccc1C3=O,0.372 µM,Active,,0.042 µM,Active,Active,0.237 µM
COc1cccc2c1C(=O)c1c(O)c3c(c(O)c1C2=O)C[C@@](O)(C(=O)CO)C[C@@H]3O[C@H]1C[C@H](O)[C@H](N)[C@H](C)O1,0.998 µM,Active,,0.381 µM,Active,Active,1.12 µM
COc1cccc2c1C(=O)c1c(O)c3c(c(O)c1C2=O)C[C@@](O)(C(=O)CO)C[C@@H]3O[C@H]1C[C@H](N)[C@H](O)[C@H](C)O1 [DOXORUBICIN],0.523 µM,,Active,,,,0.339 µM
CC[C@@]1(O)C[C@H](O[C@H]2C[C@H](N(C)C)[C@H](O[C@H]3C[C@H](O)[C@H](O[C@H]4CCC(=O)[C@H](C)O4)[C@H](C)O3)[C@H](C)O2)c2c(cc3c(c2O)C(=O)c2c(O)cccc2C3=O)[C@H]1C(=O)OC [ACLARUBICIN],0.099 µM,inactive,,0.031 µM,inactive,inactive,0.209 µM
CC(=O)[C@]1(O)Cc2c(O)c3c(c(O)c2[C@@H](O[C@H]2C[C@H](N(C)C)[C@H](O[C@H]4C[C@H](O)[C@H](O[C@H]5CCC(=O)[C@H](C)O5)[C@H](C)O4)[C@H](C)O2)C1)C(=O)c1ccccc1C3=O,0.008 µM,inactive,,0.02 µM,inactive,inactive,0.012 µM
COc1cccc2c1C(=O)c1c(O)c3c(c(O)c1C2=O)C[C@@](O)(C(C)=O)C[C@@H]3O[C@H]1C[C@H](N)[C@H](O)[C@H](C)O1 [DAUNORUBICIN],0.286 µM,,,,,,0.061 µM
COc1cccc2c1C(=O)c1c(O)c3c(c(O)c1C2=O)C[C@@](O)(C(=O)CO)C[C@@H]3O[C@H]1C[C@H](O)[C@H](N(C)C)[C@H](C)O1,0.433 µM,,Active,0.129 µM,,,0.285 µM

# Reference: ChEMBL document CHEMBL5360645, “Re-Exploring the Anthracycline Chemical Space for Better Anti-Cancer Compounds” (J Med Chem, 2023)
